# In PMC4506688 (Pharmacology Research & Perspectives, 2015):
# How the values were obtained:
# [1] = system: C8B4 murine microglia; assay: On cell polarization assay; format: cell-based; details: 1 μg/mL LPS, ligand at EC50 added 1 h after LPS, 24 h
# In short: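 C8B4 microglia were seeded at 20,000 cells/well in DMEM with 10% FBS, then switched to 1% FBS the next day. On day 3, LPS was added (final 1 μg/mL), followed 1 h later by the test compound in LPS-containing medium. After 24 h, cells were given anti-CD16/32 or anti-CD206 antibody (2 μg/mL, 2 h), then a SULFO-TAG secondary (2 h). The electrochemiluminescence read-out was normalized to LPS control and analyzed by ANOVA.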
# [2] = reported; ref Wohnsland and Faller [2001]; cited from earlier work
# [3] = target: CB2 (Homo sapiens, UniProt P34972); assay: ACTOne cell-based cAMP assay in HEK-CNG+CB2 cells; details: HEK-CNG+CB2, control agonist
# Chain of CB2 (P34972 whole entry): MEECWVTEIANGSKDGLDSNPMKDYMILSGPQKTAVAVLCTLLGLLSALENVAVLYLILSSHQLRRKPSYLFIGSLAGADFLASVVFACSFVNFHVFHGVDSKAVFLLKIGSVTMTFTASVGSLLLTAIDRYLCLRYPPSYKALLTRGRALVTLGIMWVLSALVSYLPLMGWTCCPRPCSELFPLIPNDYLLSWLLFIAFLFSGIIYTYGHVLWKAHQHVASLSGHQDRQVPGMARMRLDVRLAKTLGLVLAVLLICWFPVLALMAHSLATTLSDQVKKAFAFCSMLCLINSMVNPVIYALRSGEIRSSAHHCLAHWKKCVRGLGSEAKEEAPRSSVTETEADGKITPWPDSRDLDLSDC
# [4] = system: parental HEK-CNG cells; assay: ACTOne cell-based cAMP assay in parental HEK-CNG cells; set-up: species or system human
# [5] = target: CB1 (Homo sapiens, UniProt P21554); assay: ACTOne cell-based cAMP assay in HEK-CNG+CB1 cells; details: HEK-CNG+CB1, control agonist
# Chain of CB1 (P21554 whole entry): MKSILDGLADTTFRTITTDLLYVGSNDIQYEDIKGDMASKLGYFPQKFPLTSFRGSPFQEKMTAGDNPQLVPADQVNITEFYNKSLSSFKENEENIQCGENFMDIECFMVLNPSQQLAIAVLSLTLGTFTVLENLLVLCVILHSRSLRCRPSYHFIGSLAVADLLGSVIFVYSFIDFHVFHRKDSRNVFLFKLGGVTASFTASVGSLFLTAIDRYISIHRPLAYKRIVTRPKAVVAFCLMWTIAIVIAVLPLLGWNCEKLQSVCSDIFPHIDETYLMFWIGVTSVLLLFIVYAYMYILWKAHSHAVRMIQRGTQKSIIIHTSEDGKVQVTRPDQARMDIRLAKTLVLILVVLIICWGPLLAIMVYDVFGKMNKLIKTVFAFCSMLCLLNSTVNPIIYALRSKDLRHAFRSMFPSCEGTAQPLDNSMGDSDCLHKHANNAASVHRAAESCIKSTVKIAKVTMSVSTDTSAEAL
Compound,CD16/32 (M1 marker) expression compared to LPS control [1],CD206 (M2 marker) expression compared to LPS control [1],other results
CCCCCCC(C)(C)c1cc(OC)c([C@@H]2C=C(CO)[C@@H]3C[C@H]2C3(C)C)c(OC)c1 [HU 308],only HU 308 did so significantly (P < 0.001),significantly decreased CD206,
CN1C(C(=O)Nc2ccccn2)=C(O)c2ccccc2S1(=O)=O [piroxicam],,,Absorbed in humans [2]: 90–100%
CCCC(C)(C)c1ccc2c(c1)OC(C)(C)[C@@H]1CC=C(C)C[C@@H]21 [JWH 133],decreased CD16/32 expression compared to LPS controls,significantly decreased CD206,
"CCCCCCC(C)(C)c1ccc([C@@H]2C[C@H](O)CC[C@H]2CCCO)c(O)c1 [CP 55,940, 2-[(1R,2R,5R)-5-hydroxy-2-(3-hydroxypropyl)cyclohexyl]-5-(2-methyloctan-2-yl)phenol]",,,Average reduction in cAMP response [3]: 90%; Change in cAMP-driven fluorescence / cAMP response [4]: no response was observed; Average reduction in cAMP response [5]: 90%
SR 144528,also decreased CD16/32 expression in comparison to LPS control,significantly increased CD206,
